A selection: hits, their analogues and other compounds. The true share with any hit is near 3.1%.
KCNK3 inh – human KCNK3 channel inhibition, primary screen; actives 0.84% (n = 340,000); CHO-KCNK3 thallium flux, FluxOR fluorescence; stronger effect = lower value; O14649; B-score at 10 µM;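 active means B-score under library mean minus 4 SD, starting fluorescence ratio at most library mean plus 5 SD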;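 further: more negative B-score means stronger inhibition of thallium flux through KCNK3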
KCNQ1 inh – human KCNQ1 channel inhibition. B-score at 10 µM. CHO-K1 KCNQ1, FluxOR thallium flux fluorescence; stronger effect = higher value. actives 1.3% (n = 310,000). P51787;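 active means compounds whose thallium flux B-score, printed positive for inhibition, exceeds three library SD while starting fluorescence stays within three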;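 further: channel opened by potassium depolarization with thallium stimulus after 20 min compound exposure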
Target sequence (P51787 whole entry, looked up): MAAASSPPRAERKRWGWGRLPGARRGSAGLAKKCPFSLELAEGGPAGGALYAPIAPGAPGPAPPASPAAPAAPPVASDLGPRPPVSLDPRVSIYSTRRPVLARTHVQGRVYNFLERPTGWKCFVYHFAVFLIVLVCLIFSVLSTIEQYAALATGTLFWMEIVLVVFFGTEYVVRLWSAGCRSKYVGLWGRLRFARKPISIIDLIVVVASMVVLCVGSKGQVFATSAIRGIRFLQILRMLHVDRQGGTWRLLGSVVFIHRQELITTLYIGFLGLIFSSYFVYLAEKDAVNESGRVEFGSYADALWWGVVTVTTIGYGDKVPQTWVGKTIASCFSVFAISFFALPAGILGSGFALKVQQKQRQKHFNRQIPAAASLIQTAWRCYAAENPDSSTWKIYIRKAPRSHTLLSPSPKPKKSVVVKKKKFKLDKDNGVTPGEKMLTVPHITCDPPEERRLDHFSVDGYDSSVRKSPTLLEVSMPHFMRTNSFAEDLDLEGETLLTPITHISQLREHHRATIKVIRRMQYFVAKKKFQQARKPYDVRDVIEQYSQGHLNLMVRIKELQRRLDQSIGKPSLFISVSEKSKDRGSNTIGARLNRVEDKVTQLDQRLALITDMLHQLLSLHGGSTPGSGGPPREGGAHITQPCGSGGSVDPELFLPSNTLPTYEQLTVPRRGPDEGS
KCNQ1 pot – potentiates or activates the human KCNQ1 potassium channel | CHO-K1 KCNQ1, thallium flux FluxOR fluorescence; stronger effect = higher value | B-score at 10 µM | actives 0.35% (n = 310,000) | AID 2648;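 active means fluorescence ratio B-score, a plate-corrected score, at least three library SD, with initial intensity B-score within 5 SD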
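assay system = KCNQ1-transfected CHO-K1 cells | medium = assay buffer with matched DMSO | probe or stimulus = depolarizing K+/Tl+ stimulus, K2SO4 and Tl2SO4 each 12.5 mM in 5x stock | dosing = single dose | incubation = dye 90 min, compound 20 min, room temperature | detection = kinetic FluxOR fluorescence, 10 s baseline plus 110 s post-stimulus | evaluation = ratio B score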
KCNK9 inh – blocks the human KCNK9 two-pore domain potassium channel; HEK293 KCNK9, FluxOR thallium flux fluorescence; stronger effect = lower value; actives 1.2% (n = 310,000); AID 488922; B-score at 10 µM; Q9NPC2;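 active means ratio B-score over 3 SD below the library mean, with starting fluorescence within 5 SD of its mean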;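 further: negative B-score means less thallium flux so channel inhibition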
hERG protect – hERG (human) protection from proarrhythmic block. Q12809. CHO-hERG, FluxOR thallium flux, dofetilide IC70 present. activation (rescue from dofetilide block), less the hit threshold, % at 10 µM. actives 0.51% (n = 310,000);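 active means activation above the mean of controls blocked by dofetilide plus 5 SD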;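 further: thallium influx through hERG after potassium depolarization seen as dye fluorescence rise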
KCNQ1 inh valid – confirmation of human KCNQ1 potassium channel inhibitors. shares compounds with KCNQ1 inh. KCNQ1 cell line, FluxOR thallium flux fluorescence. inhibition, % at 10 µM. actives 93% (n = 1,600);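 active means primary screen active, with duplicate mean exceeding buffer control mean plus 3 SD of buffer wells, cut at about 28% in these data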;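 further: 0% = buffer control ratio and 100% = XE991 inhibitor control ratio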
CHO Tl flux – KCNQ1 inhibitor counter-screen hit in parental CHO cells | fluorescence ratio (Tl flux) at 10 µM | AID 588366 | parental CHO-K1, FluxOR thallium flux fluorescence ratio; stronger effect = lower value; zero means no signal rise above baseline | actives 21% (n = 1,600) | shares compounds with KCNQ1 inh;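 active means mean of duplicate thallium-flux fluorescence ratios in parental host cells more than 5 SD below the buffer control mean, cut at about 0.38 in these data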;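 further: ratio is peak minus minimum fluorescence divided by baseline fluorescence; actives read low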
KCNQ1 ephys val – human KCNQ1 inhibition validated by electrophysiology. shares compounds with KCNQ1 inh. KCNQ1-CHO cells, automated patch clamp current. calls only at 10 µM. actives 20% (n = 490). AID 624120;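 active means KCNQ1 current drop exceeding 3 SD of negative control wells, seen in both duplicate runs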;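 further: steady state current during a 2 s step from -80 to +40 mV; negative values mean current inhibition and positive values mean potentiation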
KCNQ2 inh – rat KCNQ2 inhibition in KCNQ1 inhibitor specificity screen. inhibition, % at 10 µM. AID 651746. KCNQ2 cells, FluxOR thallium flux fluorescence. actives 71% (n = 1,600). shares compounds with KCNQ1 inh;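 active means mean percent inhibition of the KCNQ2 thallium signal more than 5 SD above the buffer-only control wells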;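 further: KCNQ2 expressed in CHO cells; 0% = buffer control wells and 100% = XE-991 inhibitor control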
KCNQ1 KCNE1 spec – human KCNQ1/KCNE1 inhibition in KCNQ1 specificity screen. actives 77% (n = 1,600). AID 652147. inhibition, % at 10 µM. KCNQ1/KCNE1 cells, FluxOR thallium flux fluorescence. shares compounds with KCNQ1 inh;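 active means mean percent inhibition of duplicate wells above the buffer-only control mean plus 3 SD of those controls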;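 further: 0% = buffer only wells and 100% = XE-991 inhibitor control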
* hit, by the source's call; i = inactive; nt = no result given; + = active, no number.

SMILES	KCNK3 inh	KCNQ1 inh	KCNQ1 pot	KCNK9 inh	hERG protect	KCNQ1 inh valid	CHO Tl flux	KCNQ2 inh	KCNQ1 KCNE1 spec	others
NC(=O)CSc1nc(C23CC4CC(CC(C4)C2)C3)nc2ccccc12	i	6*	i	i	-16.8	91.0*	0.385	i	94.0%*	KCNQ1 ephys val=i
CCn1cc(C(=O)Nc2ccc(Cl)cc2Cl)cn1	i	i	i	i	-9.9	nt	nt	nt	nt
CCCc1c(-c2ccc(O)cc2)nn(-c2ccc(O)cc2)c1-c1ccc(O)cc1	-8.97*	13*	i	i	-35.6	146.5*	0.254*	i	+
Cc1ccc(Cn2c(=N)n(CC(O)COc3ccccc3)c3ccccc32)cc1 (stereo unspecified)	i	6*	i	-7.6*	-24.2	129.5*	0.48	68.0%*	i	KCNQ1 ephys val=i
COC(=O)c1[nH]c2cc(C)ccc2c1NC(=O)CN1CCN(C(=O)c2ccco2)CC1	i	i	i	i	-2.0	nt	nt	nt	nt
O=C(CSc1cn[nH]n1)Nc1cccc(C(=O)O)c1	i	i	i	i	-9.3	nt	nt	nt	nt
O=C(NC1CCCCC1)N1CCSC1=Nc1ccccc1	i	10*	i	i	-20.2	103.0*	0.41	109.7%*	111.0%*	KCNQ1 ephys val=i
COCc1cc(N2CCN(c3ccccc3F)CC2)nc(-c2ccccc2)n1	i	6*	i	i	-3.5	51.0*	0.506	59.7%*	139.5%*
O=C(NC(c1cccnc1)C(F)(F)F)c1cc(COc2ccc3c(c2)CCCC3)on1 (stereo unspecified)	i	16*	i	i	-15.8	138.5*	0.361*	118.3%*	+
Cc1ccc2c(c1)cc1c(=O)n(CC(=O)NCCCc3ccccc3)nc(C)n12	i	i	i	i	-1.7	nt	nt	nt	nt
COc1ccc(S(=O)(=O)N2CCN(Cc3ccc4c(c3)OCO4)CC2)cc1	i	i	i	i	-5.7	nt	nt	nt	nt
Cc1ccccc1S(=O)(=O)Nc1nc2ccccc2nc1N1CCc2ccccc2C1	i	7*	i	i	-17.7	84.5*	0.389	92.3%*	121.5%*
COc1ccc(Nc2cc(C(=O)N3CCc4ccccc4C3)c3ccccc3n2)c(OC)c1	i	7*	i	i	-13.6	135.0*	0.419	129.7%*	175.5%*	KCNQ1 ephys val=i
Cc1cc(C(=O)CN2C(=O)c3ccccc3C2=O)c(C)n1Cc1cccs1	i	i	i	i	-7.0	nt	nt	nt	nt
CCOc1ccc2[nH]c(=O)c(CN(CCOC)C(=O)N3CCOCC3)cc2c1	i	i	i	i	-1.4	nt	nt	nt	nt
O=C(Nc1nc2ccccc2[nH]1)c1ccc(Cl)c(S(=O)(=O)N2CCCC2)c1	i	11*	i	i	-9.1	0.0	0.502	i	35.5%*
CCn1c2ccccc2c2cc(NC(C)=O)ccc21	i	i	i	i	-11.0	nt	nt	nt	nt
COc1ccc(OC)c(CN2CCN(C(=O)c3cccc(S(=O)(=O)Nc4ccc(F)cc4)c3)CC2)c1	i	nt	nt	nt	nt	nt	nt	nt	nt
CCCOc1ccc(Br)cc1CSC(=N)N	i	9*	i	i	-16.0	100.5*	0.461	78.0%*	45.5%*	KCNQ1 ephys val=+
CCC(CC)NC(=O)C1CCN(c2ccc(S(=O)(=O)N3CCOCC3)cc2[N+](=O)[O-])CC1	i	nt	nt	nt	nt	nt	nt	nt	nt
S=C(NCCCc1ccccc1)Nc1ccccc1Cl	i	7*	i	i	-22.1	100.0*	0.618	60.7%*	38.0%*	KCNQ1 ephys val=i
Cc1cc(Cl)c(OCCCNCc2ccccc2)c(Br)c1	i	6*	i	i	-22.6	37.0*	0.569	72.7%*	i
Cc1ccc(NC(=O)c2cc3cccc([N+](=O)[O-])c3[nH]2)cc1	i	i	i	i	-10.3	nt	nt	nt	nt
O=C(NCc1cccs1)C(=O)NCC(c1ccco1)N1CCN(c2ccccc2F)CC1 (stereo unspecified)	i	i	i	i	-4.1	nt	nt	nt	nt
FC(F)(F)c1ccc(NC(=S)NC2CCCCC2)cc1	i	7*	i	i	-9.7	65.0*	0.518	59.3%*	37.0%*
SMILES	KCNK3 inh	KCNQ1 inh	KCNQ1 pot	KCNK9 inh	hERG protect	KCNQ1 inh valid	CHO Tl flux	KCNQ2 inh	KCNQ1 KCNE1 spec	others
CCCCC(=O)O[C@H]1CC[C@H]2[C@@H]3CCc4cc(O)ccc4[C@H]3CC[C@]12C	i	6*	i	i	-4.9	72.0*	0.443	63.3%*	100.0%*
Cc1ccc(C)c(CN2CCC(CNC(=O)Nc3ccc(F)c(Cl)c3)CC2)c1	i	7*	i	i	-16.9	57.5*	0.435	i	42.0%*
CC1CCCCC12NC(=O)N(CC(=O)NCc1ccco1)C2=O (stereo unspecified)	i	nt	nt	nt	nt	nt	nt	nt	nt
OCCNc1nc(Nc2ccc(Br)cc2)nc2ccccc12	nt	15*	i	i	-8.5	0.0	0.461	78.3%*	i
CN1CCN(C(=O)/C(=C/c2cn(S(=O)(=O)N(C)C)c3ccccc23)NC(=O)c2ccccc2F)CC1	i	i	i	i	-7.6	nt	nt	nt	nt
S=C(NCCNC(=S)Nc1ccccc1Cl)Nc1ccccc1Cl	i	7*	i	i	-5.4	62.0*	0.588	82.0%*	i
COc1cc(/C=N\Nc2nc3ccccc3[nH]2)cc(OC)c1OC	i	i	i	i	-11.5	nt	nt	nt	nt
COc1ccc(NC(=O)c2cc(-c3cc(C)cc(C)c3O)n[nH]2)cc1Cl	-9.16*	8*	i	i	-8.5	168.5*	0.272*	114.0%*	+
COc1ccc(CC2(CO)CCN(CC3=Cc4cc(Cl)ccc4OC3)CC2)cc1	i	9*	i	i	-24.7	113.0*	0.495	102.3%*	i	KCNQ1 ephys val=i
O=C(Nc1ccc(CN2CCCCC2)cc1)c1c(F)c(F)c(F)c(F)c1F	i	6*	i	i	-7.0	74.0*	0.523	i	44.0%*
COc1cccc(C2=CC(=O)C(C(C)(C)C)N2C(C)(C)C)c1 (stereo unspecified)	i	nt	nt	nt	nt	nt	nt	nt	nt
COc1ccc(Nc2nc(-c3cccs3)nc3ccccc23)c(OC)c1	i	8*	i	i	-6.8	132.5*	0.326*	131.3%*	+

Screening results (PubChem BioAssay)
